Assay results of several laboratories.
Compare with care: the assays were run in different laboratories.
Target: Casein kinase I isoform delta (CSNK1D, Homo sapiens, UniProt P48730)

Compound | test | conditions | remaining binding
O=C(NCCCN1CCOCC1)c1ccc(Nc2ncc(Cl)c(-c3ccc(Cl)s3)n2)cc1 | binding, competition with immobilised ligand | 1 µM | 100%
CN(CCCC(F)(F)F)c1nccc(-c2cnn3ncccc23)n1 | binding | 1 µM | 100%
O=C(Nc1cccnn1)N1CCC(=Cc2cccc(Oc3ccc(C(F)(F)F)cn3)c2)CC1 | cell-free assay, competition with immobilised ligand | 1 µM | 100%
COc1ncc2cc3ccccc3nc2c1C#N | cell-free assay, competition with immobilised ligand | 5 µM | 93%
Cc1cnn2ncc(-c3ccnc(N(C)C)n3)c2c1 | binding | 1 µM | 69%
c1cncc(-c2cccc(Nc3nccc(NC4CCCCC4)n3)c2)c1 | binding, competition with immobilised ligand | 10 µM | 55%
CCN1CCN(Cc2ccc(C(=O)Nc3ccc(C)c(Oc4ccc5c(c4)CC(=O)N5)c3)cc2C(F)(F)F)CC1 | binding, competition with immobilised ligand | 1 µM | 88%
FC(F)(F)Oc1cccc(-c2cnc3ccc(-c4ccncc4)nn23)c1 | cell-free assay, competition with immobilised ligand | 5 µM | 56%
O=C(c1ccc(Nc2nccc(-c3cc4ccccc4s3)n2)cc1)N1CCC(N2CCCC2)CC1 | binding, competition with immobilised ligand | 1 µM | 100%
c1cnn2ncc(-c3ccnc(N4CCC45COC5)n3)c2c1 | binding | 1 µM | 41%
CN(C(=O)c1ccccc1)c1cc(N(C)c2ccc3c(c2)CCc2ccc(C(=O)NCCN4CCOCC4)cc2C3=O)ccc1F | cell-free assay, competition with immobilised ligand | 1 µM | 100%
C[C@H]1CCN(c2nccc(-c3cnn4ncccc34)n2)C1 | binding | 1 µM | 71%
CC(=O)C1=C(C)N(c2cccc(C(F)(F)F)c2)C(=O)N[C@@H]1c1ccc(C#N)nc1 | cell-free assay, competition with immobilised ligand | 1 µM | 100%
COC(=O)Nc1nc2ccc(C(=O)c3ccccc3)cc2[nH]1 | cell-free assay, competition with immobilised ligand | 10 µM | 36%
COc1ccc2c(c1)O[C@H](c1ccc(OC)c(OC)c1)C[C@@H]2NC(=O)C1(c2ccc3c(c2)OC(F)(F)O3)CC1 | cell-free assay, competition with immobilised ligand | 1 µM | 92%
CNC(=O)[C@@H]1CC[C@@H](n2c(-c3ccc4cnccc4c3)nc3ccc(C(=O)NCc4cccc(C(N)=O)c4)cc32)C1 | binding, competition with immobilised ligand | 1 µM | 100%
CN(C)c1ncnc(-c2ccc3nc(Nc4cc(CN5CCN(C(=O)CC(F)(F)F)CC5)ccn4)[nH]c3c2)c1Cl | cell-free assay, competition with immobilised ligand | 1 µM | 83%
Cc1cnc(Nc2ccc(C(=O)N3CCC(N4CCCC4)CC3)cc2)nc1-c1cc2ccccc2s1 | binding, competition with immobilised ligand | 1 µM | 100%
C[C@@H](c1ccc(-n2cnc3c(N)ncnc32)cc1)N1CCc2nn(C)c(Cc3ccccc3)c2C1=O | binding, competition with immobilised ligand | 0.1 µM | 76%
CNCc1ccccc1-c1csc([C@@H](C)Nc2nc(C)nc3cc(OC)c(OC)cc23)c1 | cell-free assay, competition with immobilised ligand | 1 µM | 82%
CN(C)c1nccc(-c2cnc3ncccn23)n1 | binding | 1 µM | 57%
N#Cc1ccc(Nc2ccc3[nH]c(=O)[nH]c3c2)c(Cl)c1 | cell-free assay, competition with immobilised ligand | 1 µM | 100%
O=C(Nc1c[nH]nc1C(=O)NC1CCNCC1)c1cc(F)cc(F)c1 | binding, competition with immobilised ligand | 1 µM | 95%
CN(C)c1nccc(-c2cnn3ncccc23)n1 | binding | 1 µM | 62%
